Experiment [1] deals with Human immunodeficiency virus 1. Kind of experiment: Antiviral activity against HIV-1 LAI harboring wild type reverse transcriptase infected in human MT4 cells after 5 days by MTT assay. The format is functional, organism-based. As to conditions: Human immunodeficiency virus 1, LAI, MT4, 120 h. Put shortly:
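MT4 cells were kept in RPMI 1640 with 10% fetal calf serum and antibiotics at 37 °C, 5% CO2. A range of compound concentrations was incubated with HIV-1 LAI at 200 CCID50/well and 30000 MT4 cells/well for 5 days at 37 °C. Cell viability was read by MTT, and IC50 was the concentration giving 50% infection versus the drug-free control.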
Background: Formazan colour is commonly taken as a measure of viable cells.

A short description of experiment [2]: Selectivity index, ratio of CC50 for human MT4 cells to IC50 for HIV-1 LAI harboring wild type reverse transcriptase infected in human MT4 cells. The format is functional. In short, it runs like this: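 Cytotoxicity was measured in mock-infected MT4 cultures (30000 cells/well) given the same compound concentration range, run in parallel with the infected cultures for 5 days at 37 °C, 5% CO2, with MTT viability. CC50 was the concentration reducing viability by 50% versus the drug-free control. SI was CC50 divided by IC50 against HIV-1 LAI.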

In experiment [3] the test system is Human immunodeficiency virus 1. Kind of experiment: Antiviral activity against HIV1 HXB2 harboring Y188L mutant reverse transcriptase infected in human MT4 cells after 5 days by MTT assay. It is filed as functional, organism-based. The settings on record: Human immunodeficiency virus 1, HXB2, MT4, 120 h. In short, it runs like this: (§1)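 Mutant viruses were made by recombining the mutant PR-RT sequence into a PR-RT-deleted HIV-1 HXB2 proviral clone. MT4 cells were grown in RPMI 1640 with 10% FCS and antibiotics. Virus at 200 CCID50/well and 30000 cells/well were incubated with varied compound concentrations for 5 days at 37 °C, 5% CO2. MTT viability gave IC50, the concentration giving 50% infection versus the drug-free control.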

Experiment [4] relates to Human immunodeficiency virus 1. Kind of experiment: Antiviral activity against HIV1 HXB2 harboring Y181C mutant reverse transcriptase infected in human MT4 cells after 5 days by MTT assay. The settings on record: Human immunodeficiency virus 1, HXB2, MT4, 120 h. The format is functional, organism-based. In short, it runs like this: as §1
Experiment [5] concerns Human immunodeficiency virus 1. Kind of experiment: Antiviral activity against HIV1 HXB2 harboring K103N mutant reverse transcriptase infected in human MT4 cells after 5 days by MTT assay. As to conditions: Human immunodeficiency virus 1, HXB2, MT4, 120 h. The format is functional, organism-based. Put shortly: as §1

The source of these data is ChEMBL document CHEMBL1154778, “Synthesis and biological evaluation of C-5 methyl substituted 4-arylthio and 4-aryloxy-3-Iodopyridin-2(1H)-one type anti-HIV agents” (J Med Chem, 2009).

Each structure is given as a SMILES string. pIC50: −log10 of the molar value. Some results are limits rather than exact numbers.

As for `Cc1cc(C)cc(Oc2c(Cn3cncn3)c(C)[nH]c(=O)c2I)c1`, the negative-log IC50 (pIC50) (usually the IC50 on a negative log10 scale, so that one unit is a factor of ten) in experiment [1] was 8.70; in experiment [3] it was 7.00; in experiment [4], 8.00; in experiment [5], 8.40. Also, the “Ratio CC50/IC50” value in experiment [2] is greater than 50118.
For `COC1CCCN(Cc2c(C)[nH]c(=O)c(I)c2Oc2cc(C)cc(C)c2)C1` (configuration not stated), in that order: 8.20, 7.40, 7.80, 8.20 and greater than 15849.
For `Cc1cc(C)cc(Sc2c(CSc3nccs3)c(C)[nH]c(=O)c2I)c1`, in that order: 8.30, 5.50, 6.70, 8.10 and 15849.
For `Cc1cc(C)cc(Oc2c(CN3CC=CC3)c(C)[nH]c(=O)c2I)c1`, the negative-log IC50 (pIC50) in experiment [1] is 8.40; in experiment [3], 6.90; in experiment [4] it was 7.30; in experiment [5] it was 8.10. For the same compound, in experiment [2], the “Ratio CC50/IC50” value is given as 15848.
In the case of `Cc1cc(C)cc(Sc2c(Cn3ncnc3C)c(C)[nH]c(=O)c2I)c1`, the pIC50 in experiment [1] is 8.70; in experiment [3], 6.50; in experiment [4] it was 7.50; in experiment [5], 7.80. For the same compound, the “Ratio CC50/IC50” value in experiment [2] is reported as greater than 12589.
For `Cc1cc(C)cc(Oc2c(CN3CCC(OC(N)=O)CC3)c(C)[nH]c(=O)c2I)c1`, in that order: 8.20, 7.30, 7.60, 8.70 and 7943.
Take `Cc1cc(C)cc(Sc2c(Cn3cncn3)c(C)[nH]c(=O)c2I)c1`: the negative-log IC50 (pIC50) in experiment [1] is 9.00; in experiment [3] it was 6.90; in experiment [4], 8.10; in experiment [5], 9.00. Moreover, the “Ratio CC50/IC50” value in experiment [2] is greater than 25119.
As for `Cc1cc(C)cc(Oc2c(Cn3ccc(N)n3)c(C)[nH]c(=O)c2I)c1`, the negative-log IC50 (pIC50) was 8.10 in experiment [1], 6.90 in experiment [3], 7.40 in experiment [4] and 7.40 in experiment [5]. Also, the “Ratio CC50/IC50” value in experiment [2] is given as greater than 12589.
Turning to `Cc1cc(C)cc(Oc2c(CSCC3CCCO3)c(C)[nH]c(=O)c2I)c1` (configuration not stated), the negative logarithm of the IC50 (pIC50) in experiment [1] is 8.10; in experiment [3], 6.80; in experiment [4], 7.20; in experiment [5] it was 7.59. Besides, the “Ratio CC50/IC50” value in experiment [2] is greater than 12589.
With `COCC1CN(Cc2c(C)[nH]c(=O)c(I)c2Sc2cc(C)cc(C)c2)CCO1` (configuration not stated), the pIC50 is 8.90 in experiment [1], 6.90 in experiment [3], 7.60 in experiment [4] and 9.00 in experiment [5]. For the same compound, the “Ratio CC50/IC50” value in experiment [2] is reported as greater than 50119.
As for `Cc1cc(C)cc(Oc2c(Cn3cnc(C)n3)c(C)[nH]c(=O)c2I)c1`, the negative logarithm of the IC50 (pIC50) in experiment [1] was 8.40; in experiment [3] it was 6.90; in experiment [4], 7.50; in experiment [5] it was 7.80. For the same compound, the “Ratio CC50/IC50” value in experiment [2] is recorded as greater than 25118.
Regarding `Cc1cc(C)cc(Oc2c(Cn3ccnn3)c(C)[nH]c(=O)c2I)c1`, the negative-log IC50 (pIC50) in experiment [1] was 8.60; in experiment [3], 7.10; in experiment [4], 7.50; in experiment [5] it was 8.10. Also, the “Ratio CC50/IC50” value in experiment [2] is greater than 39810.
Take `Cc1cc(C)cc(Sc2c(CN(C)CCC#N)c(C)[nH]c(=O)c2I)c1`: the negative-log IC50 (pIC50) in experiment [1] was 8.60; in experiment [3] it was 6.00; in experiment [4], 7.20; in experiment [5], 8.20. Moreover, in experiment [2], the “Ratio CC50/IC50” value is given as greater than 31623.
In the case of `Cc1cc(C)cc(Sc2c(Cn3ccnc3)c(C)[nH]c(=O)c2I)c1`, the pIC50 in experiment [1] is 8.90; in experiment [3], 7.30; in experiment [4], 8.10; in experiment [5], 9.10. Moreover, the “Ratio CC50/IC50” value in experiment [2] amounted to 15849.
`Cc1cc(C)cc(Sc2c(Cn3cnc(C)c3/C=N/O)c(C)[nH]c(=O)c2I)c1`: the pIC50 in experiment [1] was 8.20; in experiment [3], 5.50; in experiment [4] it was 5.90; in experiment [5] it was 6.80. Further, the “Ratio CC50/IC50” value in experiment [2] is reported as greater than 15849.
For `Cc1cc(C)cc(Sc2c(Cn3cc(Br)cn3)c(C)[nH]c(=O)c2I)c1`, in that order: 8.00, 6.50, 7.40, 8.30 and greater than 10000.
On to `Cc1cc(C)cc(Sc2c(Cn3ccnc3C#N)c(C)[nH]c(=O)c2I)c1`, for which the pIC50 in experiment [1] was 9.00. In addition, in experiment [2], the “Ratio CC50/IC50” value is on record as greater than 31623.
`Cc1cc(C)cc(Sc2c(CN3CCN(C(=O)c4ccco4)CC3)c(C)[nH]c(=O)c2I)c1`: the negative logarithm of the IC50 (pIC50) in experiment [1] was 8.00. Further, the “Ratio CC50/IC50” value in experiment [2] was found to be 398.
`COCCC1CN(Cc2c(C)[nH]c(=O)c(I)c2Sc2cc(C)cc(C)c2)CCO1` (configuration not stated): the negative logarithm of the IC50 (pIC50) in experiment [1] is 8.40; in experiment [3] it was 6.40; in experiment [4] it was 7.20; in experiment [5] it was 8.30. Besides, the “Ratio CC50/IC50” value in experiment [2] is 12589.
Consider `CNC(=O)CSCc1c(C)[nH]c(=O)c(I)c1Sc1cc(C)cc(C)c1`, for which the negative-log IC50 (pIC50) is 8.80 in experiment [1], 6.10 in experiment [3], 7.40 in experiment [4] and 8.40 in experiment [5]. In experiment [2], the “Ratio CC50/IC50” value is listed as greater than 63096.
On to `CCOCc1c(C)[nH]c(=O)c(I)c1Sc1cc(C)cc(C)c1`, for which the negative-log IC50 (pIC50) in experiment [1] is 8.70; in experiment [3], 6.60; in experiment [4], 7.50; in experiment [5] it was 8.90. The “Ratio CC50/IC50” value in experiment [2] turned out to be 50119.
For `Cc1cc(C)cc(Oc2c(CO)c(C)[nH]c(=O)c2I)c1`, the pIC50 in experiment [1] was 8.30; in experiment [3], 5.50; in experiment [4] it was 6.80; in experiment [5], 6.80. The “Ratio CC50/IC50” value in experiment [2] was greater than 19953.
Turning to `Cc1cc(C)cc(Sc2c(CSCC(C)C)c(C)[nH]c(=O)c2I)c1`, the pIC50 in experiment [1] was 8.10; in experiment [3], 5.60; in experiment [4], 6.70; in experiment [5] it was 8.00. Moreover, in experiment [2], the “Ratio CC50/IC50” value is listed as greater than 12589.
The compound `Cc1cc(C)cc(Oc2c(CN3CCCC(C(N)=O)C3)c(C)[nH]c(=O)c2I)c1` (configuration not stated) showed a negative logarithm of the IC50 (pIC50) in experiment [1] of 8.00. Moreover, in experiment [2], the “Ratio CC50/IC50” value is recorded as greater than 10000.
As for `Cc1cc(C)cc(Sc2c(CN3CCOC(CN(C)C)C3)c(C)[nH]c(=O)c2I)c1` (configuration not stated), the negative-log IC50 (pIC50) is 8.30 in experiment [1], 6.00 in experiment [3] and 6.80 in experiment [4]. In addition, the “Ratio CC50/IC50” value in experiment [2] is on record as greater than 5012.
For `CCOC(=O)CSCc1c(C)[nH]c(=O)c(I)c1Oc1cc(C)cc(C)c1`, the negative-log IC50 (pIC50) in experiment [1] was 8.00. The “Ratio CC50/IC50” value in experiment [2] is listed as greater than 10000.
The compound `Cc1cc(C)cc(Oc2c(Cn3ncc4ccccc43)c(C)[nH]c(=O)c2I)c1` gave a pIC50 in experiment [1] of 8.10. Besides, the “Ratio CC50/IC50” value in experiment [2] is greater than 3981.
On to `Cc1cc(C)cc(Sc2c(Cn3cccc3C#N)c(C)[nH]c(=O)c2I)c1`, for which the negative-log IC50 (pIC50) in experiment [1] is 9.00. For the same compound, in experiment [2], the “Ratio CC50/IC50” value was greater than 31623.
In the case of `Cc1cc(C)cc(Oc2c(Cn3ccnc3Br)c(C)[nH]c(=O)c2I)c1`, the pIC50 in experiment [1] was 8.10. Also, the “Ratio CC50/IC50” value in experiment [2] was greater than 3981.
Consider `Cc1cc(C)cc(Sc2c(CN)c(C)[nH]c(=O)c2I)c1`, for which the negative logarithm of the IC50 (pIC50) is 7.70 in experiment [1], less than 5.00 in experiment [3], 6.10 in experiment [4] and 6.80 in experiment [5].
